Assay results gathered from unrelated publications.
Each line is one published result; the experiments were not run side by side.
Target: Protein kinase C epsilon type (PRKCE, Homo sapiens, UniProt Q02156)
One construct used (Q02156 1-737): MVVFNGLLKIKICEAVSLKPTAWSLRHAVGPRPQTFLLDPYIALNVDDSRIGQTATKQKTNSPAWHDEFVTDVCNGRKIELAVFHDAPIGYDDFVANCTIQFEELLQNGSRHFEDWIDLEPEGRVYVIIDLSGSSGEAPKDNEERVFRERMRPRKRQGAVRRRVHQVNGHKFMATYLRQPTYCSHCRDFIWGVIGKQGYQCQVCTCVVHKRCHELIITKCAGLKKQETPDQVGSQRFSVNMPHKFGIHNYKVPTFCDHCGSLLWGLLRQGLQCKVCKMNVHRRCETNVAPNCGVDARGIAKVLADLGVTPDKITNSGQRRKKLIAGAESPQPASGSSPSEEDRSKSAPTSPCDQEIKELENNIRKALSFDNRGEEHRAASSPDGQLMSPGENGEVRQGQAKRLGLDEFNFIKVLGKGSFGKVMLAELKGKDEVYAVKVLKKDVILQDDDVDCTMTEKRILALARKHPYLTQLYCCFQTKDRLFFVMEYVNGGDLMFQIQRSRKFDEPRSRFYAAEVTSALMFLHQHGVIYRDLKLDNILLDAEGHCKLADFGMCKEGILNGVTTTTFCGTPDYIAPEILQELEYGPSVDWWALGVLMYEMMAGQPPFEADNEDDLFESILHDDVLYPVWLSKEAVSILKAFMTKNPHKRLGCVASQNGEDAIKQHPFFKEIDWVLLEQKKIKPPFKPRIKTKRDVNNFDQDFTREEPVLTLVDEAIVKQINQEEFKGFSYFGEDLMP

| SMILES | observed | mode | technique | tested at | measurement | result |
| --- | --- | --- | --- | --- | --- | --- |
| O=C(CSc1nc2nccnc2c(=O)n1CCc1ccccc1)Nc1nccs1 | enzyme activity | inhibitor |  | 10 µM | inhibition | -23% |
| Nc1c(C(=O)NCc2ccc(C(=O)NCCCC3CCCCC3)cc2)cnn1-c1ccccc1 | cell-free assay |  | competition with immobilised ligand | 0.1 µM | remaining binding | 100% |
| CC(C)(O)[C@H]1CC[C@H](Nc2ccc3ncc(-c4cccc(C(F)(F)F)c4)n3n2)CC1 | enzyme activity | inhibitor |  | 1 µM | remaining activity | 60.1% |
| CCN(CC)c1ccc(C2=NNC(=O)CC2C)cc1[N+](=O)[O-] (stereo not shown) | enzyme activity | inhibitor |  | 10 µM | remaining activity | 95% |
| CCCS(=O)(=O)Nc1ccc(F)c(C(=O)c2c[nH]c3ncc(-c4ccc(Cl)cc4)cc23)c1F | enzyme activity | inhibitor |  | 1 µM | inhibition | < 10% |
| COc1ccc2c(c1)O[C@H](c1ccc(OC)c(OC)c1)C[C@@H]2NC(=O)C1(c2ccc3c(c2)OC(F)(F)O3)CC1 | cell-free assay |  | competition with immobilised ligand | 1 µM | remaining binding | 90% |
| CC(C)(C)c1nc2c(s1)c1nc(N)ncc1c1ccc(NS(=O)(=O)c3c(F)cccc3F)c(F)c12 | enzyme activity | inhibitor | radiometric | 1 µM | remaining activity | 133% |
| Cc1nc(Cc2cccc(C(F)(F)F)c2)sc1-c1ccc(C(N)=O)nc1 | cell-free assay |  | competition with immobilised ligand | 1 µM | remaining binding | 100% |
| COc1ccc(COc2ccc(Cc3cnc(N)nc3N)cc2OC)cc1 | cell-free assay |  |  | 0.5 µM | remaining signal | 95.7% |
| CN1CC(Oc2cnc(C#N)cc2-c2ccn3nc(NC(=O)C4CC4)cc3c2)C1 | enzyme activity | inhibitor |  | 1 µM | inhibition | 6% |
| CN(C)C[C@H]1CCn2c(c(C3=C(c4cn(C)c5ccccc45)C(=O)NC3=O)c3ccccc32)C1 | cell-free assay |  |  | 0.5 µM | remaining signal | 2.73% |
| CN(C)c1ncnc(-c2ccc3nc(Nc4cc(CN5CCN(C(=O)CC(F)(F)F)CC5)ccn4)[nH]c3c2)c1Cl | cell-free assay |  | competition with immobilised ligand | 1 µM | remaining binding | 100% |
| O=C1Nc2ccc(Cl)cc2C1=Cc1cc(Cl)c(O)c(Cl)c1 | cell-free assay |  |  | 0.5 µM | remaining signal | 100% |
| COc1cc2ncnc(Nc3ccc(Oc4ccccc4)cc3C)c2cc1OC | enzyme activity | inhibitor |  | 1 µM | inhibition | 0% |
| CC(C)c1ccc(NC(=O)c2cccs2)c(-c2nc3ccccc3[nH]c2=O)c1 | enzyme activity | inhibitor |  | 1 µM | activity vs control | 109% |
| O=C(Nc1cccnn1)N1CC(C/C=C/c2cncc(Oc3ccc(C(F)(F)F)cn3)n2)C1 | cell-free assay |  | competition with immobilised ligand | 1 µM | remaining binding | 100% |
| O=C(Nc1cnn(-c2csc(C(=O)NC3COC3)c2)c1)Nc1c(F)cccc1Cl | enzyme activity | inhibitor |  | 5 µM | remaining activity | 94.2% |
| Cn1cncc1C1=CN(c2ncnc3[nH]cnc23)CCS1 | enzyme activity | inhibitor | radiometric | 2 µM | inhibition | 92.7% |
| O=C(O)c1cc(-c2ccc(C3CCNCC3)cc2)c2ccc(-c3ccc(C(F)(F)F)cc3)cc2c1 | cell-free assay |  | competition with immobilised ligand | 1 µM | remaining binding | 100% |
| Cc1cc(NC(=O)c2cccc3cc(-c4cccc5[nH]nc(N)c45)ccc23)ccc1F | enzyme activity | inhibitor |  | 0.1 µM | activity vs control | 84% |
| Cc1nc(N2CC[C@@H](O)C2)ncc1-c1cc(C(F)(F)F)cc2[nH]ncc12 | cell-free assay |  | competition with immobilised ligand | 1 µM | remaining binding | 88% |
| Nc1ncnc2occ(-c3ccc(NC(=O)Nc4cc(C(F)(F)F)ccc4F)cc3)c12 | cell-free assay |  |  | 20 µM | remaining signal | 50% |
| Cc1ccc(Nc2nccc(N(C)c3ccc4c(C)n(C)nc4c3)n2)cc1S(N)(=O)=O | enzyme activity | inhibitor |  | 10 µM | inhibition | 12% |
| Nc1cnc(N2CCc3cc(S(=O)(=O)Nc4c(F)cc(Cl)cc4F)cc(N4CCCC4=O)c32)nc1 | cell-free assay |  | competition with immobilised ligand | 1 µM | remaining binding | 100% |
| O=C(Nc1nccs1)C(c1cc(F)ccc1O)N1Cc2ccccc2C1=O (stereo not shown) | enzyme activity | inhibitor |  | 1 µM | inhibition | 14% |
